# Reference: article PMC9968262 (American Journal of Clinical Dermatology, 2022)
# Where “and” joins values, the source holds several entries; their conditions need not be identical. Equal entries are not always repeated. Where two headings read alike, the source gives them in different places.
# How the values were obtained:
# Maximal usage PK study = type: in vivo, human; conditions: for steady state achieved by: plasma concentrations, roflumilast cream 0.3% once daily; for Tmax, h (min–max): plasma, Day 15, roflumilast cream 0.3% daily topical, mean (min–max)
# Summary of the method: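 Open-label, single-arm, 2-week maximal-use study: 0.3% cream at 2 mg/cm2 once each evening to all plaques except the scalp. Subjects were adolescents 12–17 y (≥10% BSA) and adults (≥20% BSA), with IGA ≥3. Plasma was sampled predose and 1, 2, 4, 8 and 24 h post-dose on Days 1 and 15, plus 7, 14 and 21 days after the last dose. Analysis was LC-MS/MS (LLOQ 0.100 ng/mL) with noncompartmental linear trapezoidal methods.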
# Phase I/IIa study [1] = type: in vivo, human; conditions: for skin samples with measurable (quantifiable) level: N = 27 skin samples; for Kp at 24 h / concentration at 24 h / concentration at 28 days: human, topical; for Kp at 24 h: skin (punch biopsy) / plasma; for concentration at 24 h / concentration at 28 days: skin (punch biopsy)
# Phase I/IIa study [2] = type: in vivo, human; conditions: for plasma concentration, mean (SD): Day 28; for concentration at 24 h / concentration at 28 days: human, plasma, topical
# Summary of the method: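 Cohort 2 was double-blind and vehicle-controlled: 0.15% or 0.5% cream once daily for 28 days. Patients had psoriasis for >6 months and ≤5% BSA involvement. Day 28 plasma was drawn before application and at 1, 2, 4, 6 and 24 h after the last dose. Parent and N-oxide were quantified by validated LC-MS/MS (LLOQ 0.100 ng/mL).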
# DERMIS-1 = type: in vivo, human; conditions: for Week 4 extrapolated AUC24, h*ng/mL / Week 8 extrapolated AUC24, h*ng/mL: predose concentration x 24, mean (SD)
# Summary of the method: (§1)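 Patients with chronic plaque psoriasis covering 2–20% BSA were randomized 2:1 (double-blind) to 0.3% cream or vehicle. Cream was applied once daily for 8 weeks, including to new lesions. Predose (Ctrough) plasma was sampled at Baseline, Week 4 and Week 8. Parent and N-oxide were measured by validated LC-MS/MS (LLOQ 0.100 ng/mL). AUC24 = observed predose concentration × 24.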
# DERMIS-2 = type: in vivo, human; conditions: for Week 4 extrapolated AUC24, h*ng/mL / Week 8 extrapolated AUC24, h*ng/mL: predose concentration x 24, mean (SD)
# Summary of the method: as §1
# [3] = cited from earlier work; for peak plasma concentration (Cmax): healthy volunteers; for elimination half-life: roflumilast administered orally
# [4] = test system: phosphodiesterase 4 (PDE4); conditions: active metabolite; cited from earlier work
# [5] = oral 500 µg; cited from earlier work
# [6] = cited from earlier work
# [7] = at 22 °C; cited from earlier work
# [8] = age 6–11 years (N = 1), predose concentration x 24
# [9] = age 12–17 years (N = 3), predose plasma (Ctrough), mean (SD)
# [10] = age ≥ 18 years (N = 241), predose plasma (Ctrough), mean (SD)
# [11] = age 6–11 years (N = 1), predose plasma (Ctrough)
# [12] = age 12–17 years (N = 5), predose plasma (Ctrough), mean (SD)
# [13] = age ≥ 18 years (N = 244), predose plasma (Ctrough), mean (SD)
# [14] = multiple dosing of oral roflumilast 500 µg
compound,measurement,setting,value
O=C(Nc1c(Cl)c[n+]([O-])cc1Cl)c1ccc(OC(F)F)c(OCC2CC2)c1 [roflumilast N-oxide],steady state achieved by,Maximal usage PK study,≤ 15 days
same,"Tmax, h (min–max)",Maximal usage PK study; adolescents 12–17 years,16.5 (1.0–24.0) h
same,"Tmax, h (min–max)",Maximal usage PK study; adults ≥18 years,12.9 (0–24) h
same,roflumilast N-oxide plasma concentrations relative to roflumilast concentrations,"Maximal usage PK study; repeat daily topical roflumilast cream 0.3%, steady state",eightfold
same,skin samples with measurable (quantifiable) level,Phase I/IIa study [1],only one sample
same,skin samples with measurable (quantifiable) level,Phase I/IIa study [1]; listed as Roflumilast N-oxide,only one skin sample
same,skin concentrations lower than circulating plasma concentrations,"Phase I/IIa study [1]; skin LLOQ of 0.2 ng/g, cream 0.15% and 0.5%",at least 30 fold
same,"plasma concentration, mean (SD)",Phase I/IIa study [2]; roflumilast cream 0.15% (n = 21),5.44 [4.95] ng/mL
same,"plasma concentration, mean (SD)",Phase I/IIa study [2]; roflumilast cream 0.5% (n = 20),6.52 [4.04] ng/mL
same,Week 8 extrapolated AUC24,DERMIS-1; [8],103 ng·h/mL
same,"Week 4 extrapolated AUC24, h*ng/mL",DERMIS-1; age 12–17 years (N = 3),202 (91.2) h*ng/mL
same,"Week 8 extrapolated AUC24, h*ng/mL",DERMIS-1; age 12–17 years (N = 3),209 (132) h*ng/mL
same,"Week 4 conc., ng/mL",DERMIS-1; [9],8.42 (3.80) ng/mL
same,"Week 8 conc., ng/mL",DERMIS-1; [9],8.71 (5.49) ng/mL
same,"Week 4 extrapolated AUC24, h*ng/mL",DERMIS-1; age ≥ 18 years (N = 241),288 (310) h*ng/mL
same,"Week 8 extrapolated AUC24, h*ng/mL",DERMIS-1; age ≥ 18 years (N = 241),242 (290) h*ng/mL
same,"Week 4 conc., ng/mL",DERMIS-1; [10],11.8 (12.9) ng/mL
same,Week 8 conc.,DERMIS-1; [10],9.86 ng/mL and 9.9 ng/mL
same,Week 4 extrapolated AUC24,DERMIS-2; [8],576 ng·h/mL
same,Week 8 extrapolated AUC24,DERMIS-2; [8],614 ng·h/mL
same,Week 4 conc.,DERMIS-2; [11],24.0 ng/mL
same,Week 8 conc.,DERMIS-2; [11],25.6 ng/mL
same,"Week 4 extrapolated AUC24, h*ng/mL",DERMIS-2; age 12–17 years (N = 5),84.6 (58.4) h*ng/mL
same,"Week 8 extrapolated AUC24, h*ng/mL",DERMIS-2; age 12–17 years (N = 5),161 (174) h*ng/mL
same,"Week 4 conc., ng/mL",DERMIS-2; [12],3.53 (2.44) ng/mL
same,"Week 8 conc., ng/mL",DERMIS-2; [12],6.72 (7.24) ng/mL
same,"Week 4 extrapolated AUC24, h*ng/mL",DERMIS-2; age ≥ 18 years (N = 244),294 (338) h*ng/mL
same,"Week 8 extrapolated AUC24, h*ng/mL",DERMIS-2; age ≥ 18 years (N = 244),249 (308) h*ng/mL
same,"Week 4 conc., ng/mL",DERMIS-2; [13],12.2 (14.1) ng/mL
same,Week 8 conc.,DERMIS-2; [13],10.2 ng/mL
same,systemic exposure of roflumilast N-oxide relative to roflumilast,[3]; intravenous administration of roflumilast,7.4 times
same,peak plasma concentration (Cmax),[3]; [14],21.7 ng/mL
same,systemic exposure of roflumilast N-oxide relative to roflumilast,[3]; oral administration of roflumilast,12.4 times
same,elimination half-life,[3],30 h
same,potency of N-oxide metabolite relative to roflumilast,[4],threefold less potent
O=C(Nc1c(Cl)cncc1Cl)c1ccc(OC(F)F)c(OCC2CC2)c1 [roflumilast],steady state achieved by,Maximal usage PK study,≤ 15 days
same,peak-to-trough ratio (plasma),"Maximal usage PK study; steady state (Day 15), topical roflumilast cream 0.3%",1.2
same,skin samples with measurable (quantifiable) level,Phase I/IIa study [1],All but one sample
same,Kp at 24 h,Phase I/IIa study [1]; 0.15 % cream,126
same,Kp at 24 h,Phase I/IIa study [1]; 0.5 % cream,61.8
same,concentration at 24 h,Phase I/IIa study [1]; 0.15 % cream,84 ng/mL
same,concentration at 28 days,Phase I/IIa study [1]; 0.15 % cream,120 ng/g
same,concentration at 24 h,Phase I/IIa study [1]; 0.5 % cream,51 ng/mL
same,concentration at 28 days,Phase I/IIa study [1]; 0.5 % cream,56.1 ng/g
same,concentration at 24 h,Phase I/IIa study [2]; 0.15 % cream,1.15 ng/mL
same,concentration at 28 days,Phase I/IIa study [2]; 0.15 % cream,1.03 ng/mL
same,concentration at 24 h,Phase I/IIa study [2]; 0.5 % cream,0.805 ng/mL
same,concentration at 28 days,Phase I/IIa study [2]; 0.5 % cream,1.15 ng/mL
same,"Week 8 extrapolated AUC24, h*ng/mL",DERMIS-1; age ≥ 18 years (N = 241),47.4 (58.3) h*ng/mL
same,"Week 4 conc., ng/mL",DERMIS-1; [10],2.05 (2.83) ng/mL
same,diarrhea (occurrence),[5],9.5%
same,nausea (occurrence),[5],4.7%
same,weight decreased (occurrence),[5],7.5%
same,oral bioavailability,[3]; 500 µg oral dose,approximately 79%
same,time to absorption / peak levels after oral dose,[3]; 500 µg oral dose,about 1.25 h
same,time to absorption / peak levels after oral dose,"[3]; 500 µg oral dose, listed as Roflumilast",1 h
same,Cmax in COPD patients higher than in healthy volunteers,[3]; [14],about 6%
same,peak plasma concentration (Cmax),[3]; [14],6.01 ng/mL
same,peak-to-trough ratio,[3]; oral administration,greater than 10
same,elimination half-life,[3],17 to 30 h and 17 h
same,logP,[6],3.53
same,water solubility,[7],0.52 to 0.56 mg/L
